Assay results from ChEMBL document CHEMBL4017532, “Multifunctional Hybrid Compounds Derived from 2-(2,5-Dioxopyrrolidin-1-yl)-3-methoxypropanamides with Anticonvulsant and Antinociceptive Properties” (J Med Chem, 2017).
The source made the active and inactive calls.

Legend:
Mus musculus [1] = test: Analgesic activity in Albino Swiss CD-1 mouse assessed as increase in pain response latency administered at 4 mg/kg, ip treated up to 90 mins prior to tet by hot plate assay; assay type: functional, organism-based
Procedure, shortened: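 Adult male Albino Swiss CD-1 mice (18−25 g), 6−12 per group, each used once. Drug given ip suspended in 1% aqueous Tween 80; vehicle controls received Tween 80. Mice were put back on the hot plate at 15, 30, 45, 60 and 90 min after dosing, and latency to pain reaction was recorded. Data are means ± SEM, analysed by ANOVA with post hoc tests.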

Mus musculus [2] = test: Anticonvulsant activity in Albino Swiss CD-1 mouse assessed as protection against 6 Hz current-induced seizure at 100 mg/kg, ip pretreated up to 2 hrs followed by 6 Hz current induction for 3 secs relative to control; assay type: functional
Mus musculus [3] = test: Anticonvulsant activity in Albino Swiss CD-1 mouse assessed as protection against maximal electroshock-induced seizures by measuring time to peak effect at 100 mg/kg, ip pretreated up to 2 hrs followed by 50 Hz current induction for […]; assay type: functional
Mus musculus [4] = test: Anticonvulsant activity in ip dosed Albino Swiss CD-1 mouse assessed as protection against 32 mA current-induced seizure treated up to 2 hrs prior to 6-Hz current induction measured at time to peak effect; assay type: functional; details: Swiss CD-1, ip
[5] = Neurotoxicity in ip dosed Albino Swiss CD-1 mouse assessed as induction of motor impairment measured up to 60 secs by chimney test; assay type: toxicity, organism-based; details: in vivo
Procedure, shortened: (§1)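 Acute neurological toxicity after ip dosing (1% Tween 80 suspension) was assessed in the mouse chimney test. TD50 with 95% confidence limits was derived by probit analysis. Protective index is TD50 from the chimney test divided by ED50 from the MES, scPTZ or 6 Hz test.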

Mus musculus [6] = test: Protection index, ratio of TD50 for neurotoxicity in ip dosed Albino Swiss CD-1 mouse to ED50 for ip dosed Albino Swiss CD-1 mouse model of 6 Hz-induced siezures; procedure, shortened: as §1
Mus musculus [7] = test: Anticonvulsant activity in ip dosed Albino Swiss CD-1 mouse assessed as protection against maximal electroshock-induced seizures pretreated up to 2 hrs followed by 50 Hz current induction for […] measured at time to peak effect; assay type: functional; details: Swiss CD-1, ip
Mus musculus [8] = test: Protection index, ratio of TD50 for neurotoxicity in ip dosed Albino Swiss CD-1 mouse to ED50 for ip dosed maximal electroshock induced seizure Albino Swiss CD-1 mouse; procedure, shortened: as §1
[9] = Retention time of the compound by LC-MS method
Liver [10] = test: Drug level in human liver microsomes treated with 1-{1-[4-(4-Trifluoromethylphenyl)piperazin-1-yl]-3-methoxy-1-oxopropan-2-yl}pyrrolidine-2,5-dione preincubated for 5 mins followed by NADPH addition measured after 2 hrs by LC-MS method; assay type: ADME, microsome
Mus musculus [11] = test: Anticonvulsant activity in Albino Swiss CD-1 mouse assessed as inhibition of pentylenetetrazole-induced seizures by measuring time to peak effect at 100 mg/kg, ip administered up to 2 hrs prior to PTZ induction measured for 30 mins; assay type: functional
Mus musculus [12] = test: Antinociceptive activity in Albino Swiss CD-1 mouse assessed as inhibition of formalin-induced neurogenic pain response at 100 mg/kg, ip administered 30 mins before formalin injection measured up to 5 mins relative to control; assay type: functional; details: Swiss CD-1, ip
Procedure, shortened: (§2)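 Male CD-1 mice were given test agents ip 30 min before subcutaneous intraplantar formalin. Doses were 12.5, 25 or 50 mg/kg, or 100, 150 or 200 mg/kg for the reference. Vehicle was 1% Tween 80 at 10 mL/kg. Paw licking time was recorded in phase I (0–5 min) and phase II (15–30 min). Data are mean ± SEM of 8–10 mice, by Dunnett's test. ED50 was obtained by log-probit analysis with 95% confidence limits.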

Mus musculus [13] = test: Antinociceptive activity in Albino Swiss CD-1 mouse assessed as inhibition of formalin-induced neurogenic pain response at 150 mg/kg, ip administered 30 mins before formalin injection measured up to 5 mins relative to control; assay type: functional; details: Swiss CD-1, ip; procedure, shortened: as §2
Mus musculus [14] = test: Antinociceptive activity in Albino Swiss CD-1 mouse assessed as inhibition of formalin-induced neurogenic pain response at 200 mg/kg, ip administered 30 mins before formalin injection measured up to 5 mins relative to control; assay type: functional; details: Swiss CD-1, ip; procedure, shortened: as §2
Mus musculus [15] = test: Antinociceptive activity in Albino Swiss CD-1 mouse assessed as inhibition of capsaicin-induced nociception by measuring time spent licking injected paw at 200 mg/kg, ip administered 30 mins mins prior to capsaicin challenge measured for 5 mins relative to control; assay type: functional; details: Swiss CD-1, ip
Procedure, shortened: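 Mice (male CD-1, 18–25 g) were pretreated ip 30 min before intraplantar capsaicin. Doses were 25, 50 or 100 mg/kg, or 100, 150 or 200 mg/kg for the reference. Vehicle was 1% Tween 80 at 10 mL/kg. Duration of nociceptive response was scored over 5 min after injection. Data are mean ± SEM of 8–10 mice, by one-way ANOVA with Dunnett's test against vehicle.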

Mus musculus [16] = test: Antiallodynic activity in oxaliplatin-induced Albino Swiss CD-1 mouse model of peripheral neuropathy assessed as elevation in pain sensitivity threshold at 50 mg/kg, ip administered 30 mins prior to oxaliplatin challenge relative to control; assay type: functional
Procedure, shortened: (§3)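 Male CD-1 mice, 18–25 g, that had developed oxaliplatin-induced tactile allodynia were dosed ip 30 min before testing. Doses were 25, 50 or 100 mg/kg, or 50, 100 or 150 mg/kg for the reference. Vehicle was 1% aqueous Tween 80. Paw-withdrawal force was measured by von Frey filaments. Data are mean ± SEM, analysed by repeated-measures ANOVA with Dunnett's test against oxaliplatin plus vehicle mice.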

Mus musculus [17] = test: Antiallodynic activity in oxaliplatin-induced Albino Swiss CD-1 mouse model of peripheral neuropathy assessed as elevation in pain sensitivity threshold at 100 mg/kg, ip administered 30 mins prior to oxaliplatin challenge relative to control; assay type: functional; procedure, shortened: as §3
Mus musculus [18] = test: Antiallodynic activity in oxaliplatin-induced Albino Swiss CD-1 mouse model of peripheral neuropathy assessed as elevation in pain sensitivity threshold at 150 mg/kg, ip administered 30 mins prior to oxaliplatin challenge relative to control; assay type: functional; procedure, shortened: as §3
Mus musculus [19] = test: Analgesic activity in Albino Swiss CD-1 mouse assessed as increase in pain response latency administered at 150 mg/kg, ip treated up to 90 mins prior to tet by hot plate assay; assay type: functional, organism-based
Procedure, shortened: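 Male CD-1 mice, 18–25 g, 6–12 per group, given test agents as 1% aqueous Tween 80 suspension ip. Doses were 50, 100 or 150 mg/kg, with morphine hydrochloride at 4 mg/kg as reference. Mice were placed on the hot plate 15, 30, 45, 60 and 90 min after dosing, and latency to pain reaction was recorded.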

Liver [20] = test: Drug level in human liver microsomes treated with 1-{1-[4-(3-Chlorophenyl)piperazin-1-yl]-3-methoxy-1-oxopropan-2-yl}pyrrolidine-2,5-dione preincubated for 5 mins followed by NADPH addition measured after 2 hrs by LC-MS method; assay type: ADME, microsome
Mus musculus [21] = test: Anticonvulsant activity in Albino Swiss CD-1 mouse assessed as protection against 6 Hz current-induced seizure at 100 mg/kg, ip pretreated up to 0.5 hrs followed by 6 Hz current induction for 3 secs relative to control; assay type: functional

SMILES | Time (Mus musculus [3]) [h] | ED50 (Mus musculus [4]) [mg/kg] | TD50 at 1 min [5] [mg/kg] | Ratio TD50/ED50 (Mus musculus [6]) | also measured
CN1CC[C@]23c4c5ccc(O)c4O[C@H]2[C@@H](O)C=C[C@H]3[C@H]1C5 |  |  |  |  | Activity (Mus musculus [1]): Active
COCC(C(=O)N1CCN(C)CC1)N1C(=O)CCC1=O (stereo not drawn) | 0.25 | 68.2 | > 500 | >7.3 | Activity (Mus musculus [2]): <=75%
COC[C@H](C(=O)N1CCN(c2ccc(C(F)(F)F)cc2)CC1)N1C(=O)CCC1=O | 0.25 to 1 | 21.1 to 22.1 | 167 to 194 | 8 - 9.2 | ED50 (Mus musculus [7]): 80.9 to 88.9 mg/kg; Ratio TD50/ED50 (Mus musculus [8]): 1.9 - 2.1
COC[C@@H](NC(C)=O)C(=O)NCc1ccccc1 [LACOSAMIDE] | 0.5 | 6.4 | 33.7 | 5.3 | ED50 (Mus musculus [7]): 9.4 mg/kg; Ratio TD50/ED50 (Mus musculus [8]): 3.6
COCC(C(=O)N1C=CN(c2ccc(C(F)(F)F)cc2)CC1)N1C(=O)CCC1=O (stereo not drawn) |  |  |  |  | Retention time [9]: 6.23 min; Drug metabolism (Liver [10]): Metabolite_Detected
CCCC(CCC)C(=O)O [VALPROIC ACID] | 0.5 |  | 373 |  | Time (Mus musculus [11]): 0.5 h; inhibition in vivo at 100 mg/kg (Mus musculus [12]): 15.7%; inhibition in vivo at 150 mg/kg (Mus musculus [13]): 25.8%; inhibition in vivo at 200 mg/kg (Mus musculus [14]): 29.2%; inhibition in vivo at 200 mg/kg (Mus musculus [15]): 42.2%; Activity (Mus musculus [16]): 105%; Activity (Mus musculus [17]): 121%; Activity (Mus musculus [18]): 151.5%; Activity (Mus musculus [19]): inactive
COCC(C(=O)N1C=CN(c2cccc(Cl)c2)CC1)N1C(=O)CCC1=O (stereo not drawn) |  |  |  |  | Retention time [9]: 6.04 min; Drug metabolism (Liver [20]): Metabolite_Detected
CC[C@@H](C(N)=O)N1CCCC1=O [LEVETIRACETAM] | 1 |  | > 500 | >33.8 | ED50 (Mus musculus [7]): > 500 mg/kg
O=C(C(CO)N1C(=O)CCC1=O)N1CCN(c2cccc(C(F)(F)F)c2)CC1 (stereo not drawn) |  |  |  |  | Efficacy (Mus musculus [21]): 50%
COCC(C(=O)N1CCN(c2ccc(C)cc2)CC1)N1C(=O)CCC1=O (stereo not drawn) | 0.25 | 21.1 | 204 | 9.6 | Activity (Mus musculus [2]): <=75%
COCC(C(=O)N1CCN(c2cccc(Cl)c2Cl)CC1)N1C(=O)CCC1=O (stereo not drawn) | 0.25 to 0.5 | 38 to 54.7 | 224 to 261 | 4.8 - 5.9 | Activity (Mus musculus [2]): <=75%
